Source: ChEMBL document CHEMBL2385032, “Dual-functional abeo-taxane derivatives destabilizing microtubule equilibrium and inhibiting NF-κB activation” (2013)
Active and inactive are the calls of the source. The calls are words filed in the database; no cut-off is given here.

Columns and labels:
PC-3 [1] = test: Induction of microtubule depolymerization in human PC3 cells at 200 nM after 24 hrs by DAPI staining-based immunofluorescence microscopic analysis; type: cell-based
Outline: (§1)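 PC-3 cells grown on chamber slides 36 h, then treated 24 h (test agents 2, 5 or 10 μM; reference agents 200 nM); fixed in 4% paraformaldehyde, permeabilized with 0.5% Triton X-100, stained with anti-α-tubulin monoclonal plus FITC secondary and DAPI for nuclei; spindle and microtubule morphology by fluorescence microscopy.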

HCT-116 [2] = test: Cell cycle arrest in human HCT116 cells assessed as accumulation at G0/G1 phase at 2 uM after 12 hrs by propidium iodide staining-based FACS analysis (reference value: 54.63 to 55.88 %); type: functional
HCT-116 [3] = test: Induction of apoptosis in human HCT116 cells at 2 uM after 24 hrs by AnnexinV-FITC/PI staining-based flow cytometry; type: functional
HCT-116 [4] = test: Cell cycle arrest in human HCT116 cells assessed as accumulation at S phase at 1 uM after 12 hrs by propidium iodide staining-based FACS analysis (reference value: 20.48 to 23.62 %); type: functional
HCT-116 [5] = test: Induction of apoptosis in human HCT116 cells at 1 uM after 24 hrs by AnnexinV-FITC/PI staining-based flow cytometry; type: functional
HEK-293T [6] = test: Inhibition of TNF-alpha induced NF-kapppaB activation in HEK293T cells at 1.25 uM incubated 1 hr prior to TNF-alpha addition measured after 18 hrs by luciferase reporter gene assay; type: cell-based; conditions: Homo sapiens
Outline: (§2)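 HEK 293T cells transiently transfected 12 h with pNFκB-luc and pRL-TK, pretreated 1 h with compound (0.31–2.50 μM) or DMSO, then stimulated with TNF-α 25 ng/mL for 18 h; firefly and Renilla luciferase read by dual-luciferase assay. Data from one of three independent experiments.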

HCT-116 [7] = test: Cytotoxicity against human HCT116 cells; type: functional
Outline: (§3)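 NCI-60 human tumor cell line screen run by standard NCI protocol: single-dose prescreen at 10 μM, then multi-dose testing of compounds giving over 50% growth inhibition; GI50 = concentration for 50% growth inhibition.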

Tubulin (Homo sapiens) [8] = target: T1, Tubulin (Homo sapiens) (UniProt P68371+Q9H4B7+P0DPH7+P68366+Q13509+Q71U36+P04350+Q3ZCM7+P07437+P68363+Q9BQE3+Q6PEY2+Q13885+Q9BVA1+Q9BUF5); test: Inhibition of tubulin (unknown origin) polymerization assessed as destabilization of microtubule at 15 uM by fluorescence assay; type: protein-complex assay
Outline: (§4)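 Cell-free tubulin polymerization kit; tubulin mixed with DMSO control, 500 μM CaCl2, 3 μM paclitaxel or test compounds at 15 or 30 μM; polymerization followed kinetically by fluorescence, excitation 340 nm, emission 420 nm, in a temperature-regulated fluorimeter. Three independent experiments in triplicate.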

HCT-116 [9] = test: Cell cycle arrest in human HCT116 cells assessed as reduction in G0/G1 phase after 12 hrs by propidium iodide staining-based FACS analysis; type: functional
HEK-293T [10] = test: Inhibition of TNF-alpha induced NF-kapppaB activation in HEK293T cells at 2.50 uM incubated 1 hr prior to TNF-alpha addition measured after 18 hrs by luciferase reporter gene assay; type: cell-based; conditions: Homo sapiens; outline: as §2
HCT-116 [11] = test: Cell cycle arrest in human HCT116 cells assessed as accumulation at S phase at 2 uM after 12 hrs by propidium iodide staining-based FACS analysis (reference value: 20.48 to 23.62 %); type: functional
OVCAR-3 = test: Cytotoxicity against human OVCAR3 cells; type: functional; outline: as §3
T47D = test: Cytotoxicity against human T47D cells; type: functional; outline: as §3
LOX IMVI = test: Cytotoxicity against human LOXIMVI cells; type: functional
HEK-293T [12] = test: Inhibition of TNF-alpha induced NF-kapppaB activation in HEK293T cells at 0.62 uM incubated 1 hr prior to TNF-alpha addition measured after 18 hrs by luciferase reporter gene assay; type: cell-based; conditions: Homo sapiens; outline: as §2
HCT-116 [13] = test: Cell cycle arrest in human HCT116 cells assessed as accumulation at G2/M phase after 12 hrs by propidium iodide staining-based FACS analysis; type: functional
HCT-116 [14] = test: Cell cycle arrest in human HCT116 cells assessed as accumulation at G2/M phase at 1 uM after 12 hrs by propidium iodide staining-based FACS analysis (reference value: 20.40 to 22.32 %); type: functional
NCI-H322M = test: Cytotoxicity against human NCI-H322M cells; type: functional; outline: as §3
HEK-293T [15] = test: Inhibition of TNF-alpha induced NF-kapppaB activation in HEK293T cells incubated 1 hr prior to TNF-alpha addition measured after 18 hrs by luciferase reporter gene assay; type: cell-based; conditions: Homo sapiens; outline: as §2
Homo sapiens [16] = species on record: Homo sapiens; test: Induction of microtubule depolymerization in human PC3 mitotic cells assessed as abnormal spindles at 5 uM after 24 hrs by DAPI staining-based immunofluorescence microscopic analysis; type: cell-based; outline: as §1
HCT-116 [17] = test: Induction of apoptosis in human HCT116 cells after 24 hrs by AnnexinV-FITC/PI staining-based flow cytometry; type: functional, cell-based
DU-145 = test: Cytotoxicity against human DU145 cells; type: functional; outline: as §3
HCT-116 [18] = test: Induction of apoptosis in human HCT116 cells assessed as early apoptotic cells at 2 uM after 24 hrs by AnnexinV-FITC/PI staining-based flow cytometry (reference value: 2.17 %); type: functional
Homo sapiens [19] = species on record: Homo sapiens; test: Induction of microtubule depolymerization in human PC3 interphase cells at 5 uM after 24 hrs by DAPI staining-based immunofluorescence microscopic analysis; type: cell-based; outline: as §1
SNB-19 = test: Cytotoxicity against human SNB19 cells; type: functional; outline: as §3
RXF 393 = test: Cytotoxicity against human RXF393 cells; type: functional; outline: as §3
HCT-116 [20] = test: Induction of apoptosis in human HCT116 cells assessed as early apoptotic cells at 1 uM after 24 hrs by AnnexinV-FITC/PI staining-based flow cytometry (reference value: 2.17 %); type: functional
HCT-116 [21] = test: Induction of apoptosis in human HCT116 cells assessed as late apoptotic cells at 1 uM after 24 hrs by AnnexinV-FITC/PI staining-based flow cytometry (reference value: 2.53 %); type: functional
HCT-116 [22] = test: Cell cycle arrest in human HCT116 cells assessed as accumulation at G0/G1 phase at 1 uM after 12 hrs by propidium iodide staining-based FACS analysis (reference value: 54.63 to 55.88 %); type: functional
HCT-116 [23] = test: Induction of apoptosis in human HCT116 cells assessed as late apoptotic cells at 2 uM after 24 hrs by AnnexinV-FITC/PI staining-based flow cytometry (reference value: 2.53 %); type: functional
Tubulin (Homo sapiens) [24] = target: T1, Tubulin (Homo sapiens); test: Induction of tubulin (unknown origin) polymerization at 3 uM by fluorescence assay; type: protein-complex assay; outline: as §4
MOLT-4 = test: Cytotoxicity against human MOLT4 cells; type: functional; outline: as §3
PC-3 [25] = test: Induction of microtubule polymerization in human PC3 cells assessed as bundled sheet like pattern at 200 nM after 24 hrs by DAPI staining-based immunofluorescence microscopic analysis; type: cell-based; outline: as §1
HEK-293T [26] = test: Inhibition of TNF-alpha induced NF-kapppaB activation in HEK293T cells at 1.25 to 5 uM incubated 1 hr prior to TNF-alpha addition measured after 18 hrs by luciferase reporter gene assay; type: cell-based; conditions: Homo sapiens

COc1ccc(/C=C\c2cc(OC)c(OC)c(OC)c2)cc1O
Activity (PC-3 [1]): Active

C=C1C(=O)C[C@H](OC(C)=O)[C@@]2(C)[C@@H](OC(C)=O)[C@H](OC(=O)c3ccccc3)C3=C(C)[C@@H](OC(=O)[C@H](O)[C@@H](NC(=O)OC(C)(C)C)c4ccccc4)C[C@@]3(C(C)(C)O)[C@@H](OC(C)=O)[C@H]12
Activity (HCT-116 [2]): 50.3%
Activity (HCT-116 [3]): 19.87%
Activity (HCT-116 [4]): 20.48%
Activity (HCT-116 [5]): 4.93%
inhibition (HEK-293T [6]): 12%
GI50 (HCT-116 [7]): 1120 nM
inhibition (Tubulin (Homo sapiens) [8]): Active
Activity (HCT-116 [9]): Dose-dependent effect
inhibition (HEK-293T [10]): 28%
Activity (HCT-116 [11]): 16.39%
GI50 (OVCAR-3): 1690 nM
GI50 (T47D): 1880 nM
GI50 (LOX IMVI): 1700 nM
inhibition (HEK-293T [12]): 9%
Activity (HCT-116 [13]): Dose-dependent effect
Activity (HCT-116 [14]): 26.14%
GI50 (NCI-H322M): 18800 nM
inhibition (HEK-293T [15]): Dose-dependent effect
Activity (Homo sapiens [16]): Active
Activity (HCT-116 [17]): Dose-dependent effect
GI50 (DU-145): 1890 nM
Activity (HCT-116 [18]): 5.72%
Activity (Homo sapiens [19]): Active
GI50 (SNB-19): 27500 nM
GI50 (RXF 393): 1330 nM
Activity (HCT-116 [20]): 3.3%
Activity (HCT-116 [21]): 5.24%
Activity (HCT-116 [22]): 51.25%
Activity (HCT-116 [23]): 14.64%

CC(=O)O[C@H]1C(=O)[C@@]2(C)[C@H]([C@H](OC(=O)c3ccccc3)[C@]3(O)C[C@H](OC(=O)[C@H](O)[C@@H](NC(=O)c4ccccc4)c4ccccc4)C(C)=C1C3(C)C)[C@]1(OC(C)=O)CO[C@@H]1C[C@@H]2O [PACLITAXEL]
GI50 (HCT-116 [7]): 10 nM
GI50 (OVCAR-3): 20 nM
GI50 (T47D): 10 nM
GI50 (LOX IMVI): 16 nM
GI50 (NCI-H322M): 50 nM
Activity (Tubulin (Homo sapiens) [24]): Active
GI50 (DU-145): 32 nM
GI50 (MOLT-4): 32 nM
GI50 (SNB-19): 40 nM
GI50 (RXF 393): 50 nM
Activity (PC-3 [25]): Active

C=C1C(=O)C=C[C@@]2(C)[C@@H](OC(C)=O)[C@H](OC(=O)c3ccccc3)C3=C(C)[C@@H](OC(=O)[C@H](O)[C@@H](NC(=O)OC(C)(C)C)c4ccccc4)C[C@@]3(C(C)(C)O)[C@@H](OC(C)=O)[C@H]12
GI50 (HCT-116 [7]): 1870 nM
GI50 (OVCAR-3): 3190 nM
GI50 (T47D): 4780 nM
GI50 (LOX IMVI): 2200 nM
GI50 (NCI-H322M): 24600 nM
GI50 (DU-145): 6050 nM
GI50 (MOLT-4): 3780 nM
GI50 (SNB-19): > 100000 nM
GI50 (RXF 393): 2080 nM

C=C1C(=O)O[C@@H]2C3O[C@]3(C)CC/C=C(\C)CC[C@@H]12 (some centres not stated)
GI50 (HCT-116 [7]): 10000 nM
inhibition (HEK-293T [26]): Active
GI50 (OVCAR-3): 20000 nM
GI50 (NCI-H322M): 20000 nM
GI50 (MOLT-4): 15800 nM
GI50 (SNB-19): 63100 nM
GI50 (RXF 393): 12600 nM
